# Compound activity (PubChem)
# Jurkat viability: reduces viability or proliferation of Jurkat cells; Jurkat E6.1 viability, ATP luminescence, 48 h; inhibition, % at 4 µM; actives 1.2% (n = 56,000); AID 463;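 active = inhibition above the mean inhibition of all tested compounds plus 3 SD, cut at about 28% in these data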
# cytoskel mod: modifiers of cytoskeleton assembly; AID 836; inhibition, % at 2 µM; actives 0.18% (n = 91,000); HUVEC TNFa F-actin phalloidin imaging, high content;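 active = inhibition above the batch mean plus 3 SD and confirmed as a hit by visual image inspection, cut at about 30% in these data, passing the limit was not always enough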
# HUVEC prolif 384: inhibitors of human endothelial cell proliferation; HUVEC proliferation, CellTiter-Glo luminescence, 72 h; hits give low values; viability, % at 10 µM (by protocol); actives 1.1% (n = 86,000); AID 648;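 active = viability at or below 30%; inactive = viability above 30%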;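 also: 100% = median luminescence of DMSO-only cell control wells on each plate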
# Fibroblast inh: blocks proliferation of human lung fibroblasts | actives 1.1% (n = 85,000) | LL 47 human lung fibroblast viability, ATP luminescence; hits give low values | viability, % at 10 µM;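 active = viability at or below 50% in the single dose screen; inactive = viability above 50%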;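 also: compound exposure lasted 72 h before the ATP readout; 100% = median luminescence of untreated cell-only wells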
#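 Material: Human LL 47 lung fibroblast cells | Input: 1,150 cells/well | Buffer or medium: IMEM plus 15% FBS | Compound dosing: 0.1% DMSO in all compound wells | Times: Overnight cell rest, 72 h compound treatment at 37 °C | Signal: CellTiter-Glo luminescence measuring cellular ATP | Measure: % viability versus median cells-only luminescence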
# PTK2B oligo ant: antagonists of human Pyk2 oligomerization; Q14289; Q293 cells, Pyk2 FERM NanoBiT luminescence; hits give low values; z-score (the deposit names both 25 µM and 10 µM); actives 0.83% (n = 99,000); AID 1347419;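 active = Z-score of -3 or lower, scaled per plate to the spread of control and sample wells; inactive = z-score above -3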;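 also: negative z-score means lost luminescence so less FERM oligomerization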
# Target sequence (Q14289 whole entry, looked up): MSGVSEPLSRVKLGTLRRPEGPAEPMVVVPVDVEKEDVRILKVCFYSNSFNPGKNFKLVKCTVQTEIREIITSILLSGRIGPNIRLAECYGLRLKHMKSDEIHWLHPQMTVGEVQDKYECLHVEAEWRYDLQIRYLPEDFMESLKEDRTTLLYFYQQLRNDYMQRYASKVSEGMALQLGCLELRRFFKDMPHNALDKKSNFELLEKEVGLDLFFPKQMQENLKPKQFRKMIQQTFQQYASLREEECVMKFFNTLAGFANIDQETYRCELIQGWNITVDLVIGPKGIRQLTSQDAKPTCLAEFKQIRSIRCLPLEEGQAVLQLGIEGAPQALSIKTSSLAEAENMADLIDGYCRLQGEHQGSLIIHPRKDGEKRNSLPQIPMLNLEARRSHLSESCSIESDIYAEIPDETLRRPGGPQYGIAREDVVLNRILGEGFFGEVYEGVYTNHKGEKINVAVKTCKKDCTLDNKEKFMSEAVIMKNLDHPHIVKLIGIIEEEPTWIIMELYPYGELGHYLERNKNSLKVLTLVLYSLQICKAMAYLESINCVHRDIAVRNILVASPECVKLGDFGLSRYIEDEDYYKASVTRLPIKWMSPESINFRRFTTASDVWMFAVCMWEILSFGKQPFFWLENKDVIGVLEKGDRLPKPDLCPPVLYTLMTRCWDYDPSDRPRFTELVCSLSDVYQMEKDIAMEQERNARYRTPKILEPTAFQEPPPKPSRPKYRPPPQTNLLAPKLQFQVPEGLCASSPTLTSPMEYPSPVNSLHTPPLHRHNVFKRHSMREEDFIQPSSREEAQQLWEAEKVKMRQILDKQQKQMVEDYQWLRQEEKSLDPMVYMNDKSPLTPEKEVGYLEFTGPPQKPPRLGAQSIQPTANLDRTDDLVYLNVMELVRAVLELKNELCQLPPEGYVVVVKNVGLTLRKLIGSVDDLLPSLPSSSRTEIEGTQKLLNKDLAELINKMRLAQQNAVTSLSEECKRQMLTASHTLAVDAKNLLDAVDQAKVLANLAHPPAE
# H69AR growth 86K: growth inhibitors of human H69AR lung tumor cells. actives 6% (n = 85,000). viability, % at 10 µM. AID 598. H69AR lung tumor viability, ATP luminescence, 72 h; hits give low values;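 active = viability at or below 40%; inactive = viability above 40%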;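 also: multidrug resistant small cell line overexpressing MRP-1 efflux transporter; 100% = mean luminescence of untreated control wells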
# * marks the source's active call; other numbers are inactive results; · = no result given. Sampled rows, rich in hits. Any-hit rate of the full collection: about 6%.
SMILES,Jurkat viability,cytoskel mod,HUVEC prolif 384,Fibroblast inh,PTK2B oligo ant,H69AR growth 86K
COc1ccccc1-c1nc(C#N)c(N2CCN(C(c3ccccc3)c3ccccc3)CC2)o1,-3,-32,95,108,-1.3,85
Cc1cc(Nc2ccccc2)nn1C(=O)c1ccccc1,-2,-36,109,92,-0.6,91
CCN(CC)C(=O)CSc1nnc(CNc2ccc(F)cc2)n1-c1ccccc1,·,16,97,97,-0.72,89
CCN(CC)CCNC(=O)c1c(O)c2cccc3c2n(c1=O)CCC3,13,·,103,93,0.4,31*
O=S(=O)(c1ccc2c(c1)OCCO2)N1CCC(n2cnc3cc(F)ccc32)CC1,17,-8,96,92,-0.4,68
Cc1nnc(N2CCN(c3ccccc3)CC2)c2nn(-c3ccccc3F)c(C)c12,·,-1,62,102,·,61
CCC(C)(C)n1nnnc1C(c1ccc(O)c(OC)c1)N1CCN(c2nc3ccccc3s2)CC1 (centres undefined),6,·,93,94,-1.2,14*
CCOc1ccc(Nc2cc(C)nc(-n3nc(C)cc3C)n2)cc1,99*,15,·,·,0.87,·
CC1CCC2(CC1)C(Nc1cccc(Cl)c1)=NC(=S)N2CC#N (centres undefined),·,15,103,87,-2.1,64
O=C(CCl)N(c1ccc(Cl)cc1)c1c[nH]c2ccccc12,·,-14,3.9*,2.4*,-1.2,1.1*
Cc1cnnc2ccc3c(no[n+]3[O-])c12,·,15,102,107,-0.3,33*
O=C(CCCCn1c(=O)c2ccccc2n(Cc2ccc(F)cc2)c1=O)NCc1ccco1,37*,-11,56,70,-0.81,22*
Cc1cc(C)nc(-n2nc(C)cc2NC(=O)CN2CCC(C)CC2)n1,·,·,112,92,-0.05,9.5*
CCc1ccc(NC(=O)c2ccc3c(c2)C(=O)N(Cc2ccco2)C3=O)cc1,8,·,84,95,·,62
COc1cc(C)nc(N2CCCC(C(=O)Nc3cccc(Cl)c3Cl)C2)n1 (centres undefined),·,-2,60,70,0.83,11*
CN1CC=C2C(C#N)=C(N)C(C#N)(C#N)C(CCc3ccccc3)C2C1 (centres undefined),5,·,80,93,-1.1,59
CC(C)Oc1snc(Cl)c1C(N)=O,·,2,97,103,-0.15,92
CCOc1cc(CNc2ccccc2SC)ccc1O,5,6,·,·,·,·
Cc1ccc(-c2nnc3n2N=C(c2ccccc2Br)CS3)cc1,3,-13,109,102,-1.6,57
CCCCNCC(=O)Nc1sc(C)c(C)c1C(=O)OCC,·,7,83,89,-0.07,80
O=C(COC(=O)c1cc([N+](=O)[O-])ccc1NCc1ccccc1)NC1CCCc2ccccc21 (centres undefined),·,13,72,56,0.48,38*
O=C(CN1C(=O)CCC1=O)Nc1ccc(Br)cc1,-1,·,88,102,-0.07,40*
CCc1ccc(C(=O)N/N=C/c2cccc3ccccc23)nc1,·,·,·,·,-0.74,·
Cc1ccccc1-n1nc2c(c1NC(=O)c1cc3ccccc3oc1=O)CS(=O)C2 (centres undefined),-5,20,92,101,-0.3,90
Cc1cc(C(=O)Nc2cccc3ncccc23)no1,9,0,79,87,0.01,60
SMILES,Jurkat viability,cytoskel mod,HUVEC prolif 384,Fibroblast inh,PTK2B oligo ant,H69AR growth 86K
CCOC(=O)c1sc(NC(=O)C2CCCO2)c(C(=O)OCC)c1C (centres undefined),0,·,99,103,·,90
O=C(O)c1ccc2c3c(ncnc13)-c1ccccc1C2=O,6,·,41,23*,·,65
O=S(=O)(c1ccc2c(c1)C(=NO)c1cc(S(=O)(=O)N3CCCCC3)ccc1-2)N1CCCCC1,0,60*,1.6*,1.6*,-2.6,0.4*
COc1cccc(N2CCN(S(=O)(=O)c3ccc4nc(-c5ccccc5)[nH]c4c3)CC2)c1,11,-2,60,97,-1.3,13*
OC(CN1CCN(c2cccc(C(F)(F)F)c2)CC1)c1c[nH]c2ccccc12 (centres undefined),22,0,67,58,1.4,2.6*
O=C(c1ccc(Cl)cc1)C1CCN(C(=O)C2CC2)CC1,·,-15,104,111,0.39,102
O=C(O)C(=O)/C(=C\c1cccc2ccccc12)c1ccc2ccccc2n1,·,-11,68,92,-0.11,18*
O=C(Nc1ccc(N2CCOCC2)c(Cl)c1)c1ccc(Br)o1,-1,0,81,107,-1.1,20*
Cc1oc2c(c1C(=O)c1ccc(Cl)cc1)C(=O)C(=O)c1ccccc1-2,·,-2,·,·,-3.6*,·
O=C(NCCN1CCCC1)c1cc(-c2ccncc2)nc2ccc(S(=O)(=O)N3CCOCC3)cc12,-2,·,·,·,0.53,·
CCC(Sc1nc2n[nH]c(C)c2c(=N)n1-c1cccc(Cl)c1)C(=O)NCCOC (centres undefined),6,0,·,·,-0.21,·
C/C=C(/C(=C/C)c1ccc(O)cc1)c1ccc(O)cc1,·,·,61,90,·,21*
Clc1ccc(OCCSc2ncccn2)cc1,·,-2,98,115,-0.71,94
COc1cccc(-n2c(SCC(=O)Nc3cc(C)on3)nc3c([nH]c4ccccc43)c2=O)c1,5,15,79,78,·,92
CCOC(=O)c1ccc2[nH]c3c(c2c1)CCCCC3=O,-3,-4,76,107,-1.1,93
COc1ccc(C(=O)Nc2nnc(-c3ccco3)s2)cc1,·,-17,55,97,-0.08,8.2*
COc1ccc(-c2nc3c(Br)c(N)c(Br)cc3o2)cc1,·,·,60,80,1.6,29*
CC1CCCCC1NC(=O)COC(=O)c1ccc(N(C)C)cc1 (centres undefined),·,-6,·,·,-3.1*,·
CC(=O)Nc1nc2cc3c(cc2s1)OCO3,2,3,98,95,·,93
CC1=CCC2C(=O)N(c3ccc(C)c(Br)c3)C(=O)C2C1 (centres undefined),1,2,·,·,·,·
Nc1c(C(=O)NCc2ccc3c(c2)OCO3)c2nc3ccccc3nc2n1CCCN1CCOCC1,5,-16,20*,62,-0.01,1.1*
c1coc(CNc2nc(-c3ccncc3)cs2)c1,9,-28,103,113,3.1,94
O=S(=O)(c1ccc(Oc2ncnc3scc(-c4ccccc4)c23)cc1)N1CCOCC1,23,2,86,88,-1.9,37*
Cc1cccc(-n2ccnc2SCC(=O)Nc2nccs2)c1C,4,-16,97,77,-0.83,82
CCC(Sc1nc2cc3c(cc2c(=O)n1Cc1ccco1)OCO3)C(=O)Nc1ccccc1OC (centres undefined),·,24,25*,55,-1.2,7.6*
CCOc1cc(-c2cc(-c3ccccc3)nc(N)c2C#N)ccc1O,·,-10,53,82,-3.4*,23*
Cc1cc(-c2ccc(Cl)cc2)c(C#N)c(N)n1,·,15,79,82,1.4,98
Cc1cccc(C(=O)Nc2sc3c(c2C#N)CCCCC3)c1,·,19,71,99,-0.4,58
